The source made the active and inactive calls.
Experiments:
[1] = tested on: MDA-MB-231; assay: Downregulation of MMP9 in human MDA-MB-231 cells at 10 uM by Western blot analysis; format: functional, cell-based
Method in brief: (§1)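 MDA-MB-231 cells in DMEM with 10% FBS at 37 °C were treated for 12 h. Whole-cell lysates were made in RIPA buffer (pH 7.5) at 4 °C, then SDS-PAGE, nitrocellulose transfer, and immunoblotting for MMP-2 and MMP-9, with β-actin as loading control. Detection was by HRP secondary antibody and chemiluminescence. Relative band density was quantified by densitometry.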

[2] = tested on: MDA-MB-231; assay: Downregulation of MMP2 in human MDA-MB-231 cells at 10 uM by Western blot analysis; format: functional, cell-based; method in brief: as §1
[3] = target: T1, NF-kappa-B inhibitor alpha (Homo sapiens) (UniProt P25963); assay: Inhibition of IkappaBalpha phosphorylation in human MDA-MB-231 cells after 12 hrs by Western blot analysis; format: cell-based
T1 sequence (whole entry): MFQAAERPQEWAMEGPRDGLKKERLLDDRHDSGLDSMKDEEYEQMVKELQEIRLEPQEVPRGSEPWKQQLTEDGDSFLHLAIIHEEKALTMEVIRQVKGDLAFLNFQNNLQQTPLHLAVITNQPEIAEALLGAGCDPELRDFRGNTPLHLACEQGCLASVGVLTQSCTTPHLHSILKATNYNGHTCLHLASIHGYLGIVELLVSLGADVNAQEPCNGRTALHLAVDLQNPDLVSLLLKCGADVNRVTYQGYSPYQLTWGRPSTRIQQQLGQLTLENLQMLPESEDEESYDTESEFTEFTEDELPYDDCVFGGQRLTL
Method in brief: (§2)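 For the time course, cells exposed to 20 µM for various times; for dose response, 5, 10 or 20 µM for 12 h. Lysates immunoblotted with phospho-IκB-α and total IκB-α antibodies, HRP secondary, chemiluminescence detection, densitometry.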

[4] = tested on: MDA-MB-231; assay: Downregulation of MMP9 expression in human MDA-MB-231 cells at 0.5 to 1 uM after 12 hrs by Western blot analysis; format: functional, cell-based
[5] = tested on: SK-HEP1; assay: Antiinvasive activity against human SKHEP1 cells; format: functional, cell-based
[6] = target: T1, NF-kappa-B inhibitor alpha (Homo sapiens); assay: Inhibition of IkappaBalpha phosphorylation in human MDA-MB-231 cells at 5 to 20 uM after 12 to 24 hrs by Western blot analysis; format: cell-based
[7] = tested on: MDA-MB-231; assay: Antimetastatic activity against human MDA-MB-231 cells assessed as inhibition of anchorage-independent colony formation after 21 days by inverted microscopy; format: functional, cell-based
Method in brief: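 Cells pretreated 0–20 µM for 24 h, then 5 × 10^3 cells suspended in 0.33% agarose with 10% FBS over 0.5% agarose base layer; grown at 37 °C, 5% CO2. Colonies counted after 21 days under inverted microscope at 40×; 3 independent experiments, means ± SD.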

[8] = tested on: MDA-MB-231; assay: Downregulation of MMP2 expression in human MDA-MB-231 cells at 5 to 20 uM after 12 hrs by Western blot analysis; format: functional, cell-based
Method in brief: (§3)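 Cells exposed to 5, 10 or 20 µM for 12 h; lysed in RIPA buffer (pH 7.5) with protease/phosphatase inhibitors. 50–100 µg protein run on SDS-PAGE, transferred to nitrocellulose, probed with phospho-specific and total antibodies (β-actin loading control), HRP secondary, ECL detection, densitometry.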

[9] = tested on: MDA-MB-231; assay: Antiinvasive activity against human MDA-MB-231 cells assessed as F-actin reorganization at 20 uM incubated 24 hrs post-serum starvation measured after 12 hrs by TRITC-conjugated phalloidin staining method; format: functional, cell-based
Method in brief: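 Cells seeded, serum-starved (0.1%) overnight, then exposed for 12 h in DMEM with 10% FBS. Fixed in 4% paraformaldehyde 10 min, permeabilized with 0.1% Triton X-100 5 min, F-actin stained with TRITC-phalloidin (500 ng/ml) 1 h; imaged by fluorescence microscopy at 100×.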

[10] = target: Mitogen-activated protein kinase; ERK1/ERK2 (Homo sapiens) (UniProt P27361+P28482); assay: Inhibition of ERK 1/2 phosphorylation in human MDA-MB-231 cells at 5 to 20 uM after 12 hrs by Western blot analysis; format: cell-based; method in brief: as §3
Mitogen-activated protein kinase; ERK1/ERK2 (Homo sapiens), sequence (P27361 whole entry, looked up): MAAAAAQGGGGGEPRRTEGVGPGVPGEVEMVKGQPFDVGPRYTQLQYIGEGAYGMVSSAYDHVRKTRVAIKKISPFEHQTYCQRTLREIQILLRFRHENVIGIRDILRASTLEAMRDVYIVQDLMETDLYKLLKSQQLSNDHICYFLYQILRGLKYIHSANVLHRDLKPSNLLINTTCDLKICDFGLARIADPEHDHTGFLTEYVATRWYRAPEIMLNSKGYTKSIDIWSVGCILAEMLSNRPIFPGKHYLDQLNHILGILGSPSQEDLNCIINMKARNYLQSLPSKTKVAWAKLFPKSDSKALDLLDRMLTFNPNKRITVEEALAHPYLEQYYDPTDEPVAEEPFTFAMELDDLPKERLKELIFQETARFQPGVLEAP
Mitogen-activated protein kinase; ERK1/ERK2 (Homo sapiens), sequence (P28482 whole entry, looked up): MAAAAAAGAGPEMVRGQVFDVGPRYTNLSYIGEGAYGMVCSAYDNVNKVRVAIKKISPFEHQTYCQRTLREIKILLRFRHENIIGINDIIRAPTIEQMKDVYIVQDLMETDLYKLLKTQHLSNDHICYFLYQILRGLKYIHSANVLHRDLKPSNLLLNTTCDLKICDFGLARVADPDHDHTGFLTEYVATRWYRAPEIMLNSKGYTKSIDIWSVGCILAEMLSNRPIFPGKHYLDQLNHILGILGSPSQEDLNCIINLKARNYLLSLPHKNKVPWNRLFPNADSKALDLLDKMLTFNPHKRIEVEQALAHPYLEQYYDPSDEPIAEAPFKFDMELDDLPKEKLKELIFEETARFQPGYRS

[11] = tested on: MDA-MB-231; assay: Antimetastatic activity against human MDA-MB-231 cells assessed as inhibition of wound closure activity up to 20 uM at 12 hrs by scratch motility assay; format: functional, cell-based
[12] = tested on: MDA-MB-231; assay: Antiinvasive activity against human MDA-MB-231 cells pretreated for 12 hrs followed by compound-wash out measured after 12 hrs by Boyden chamber assay; format: functional, cell-based
Method in brief: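 Cells pretreated 12 h, resuspended in serum-free medium (2 × 10^5 cells/ml) in upper chamber coated with Matrigel diluted 1:25; 10% FBS medium below. After 12 h, non-invaded cells removed; invaded cells methanol-fixed, Giemsa-stained, counted at 200× in 5 random fields per replicate (n = 4), averaged.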

[13] = tested on: MDA-MB-231; assay: Cytotoxicity against human MDA-MB-231 cells at 25 to 100 uM after 24 hrs by MTT assay; format: functional, cell-based
Method in brief: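 Cells seeded at 5 × 10^4/well, grown 24 h in complete medium, exposed 0–100 µM for 24 h (control 0.2% DMSO). Medium replaced, MTT added for 4 h, formazan dissolved in DMSO, absorbance read at 570 nm.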

[14] = tested on: MDA-MB-231; assay: Upregulation of TIMP2 expression in human MDA-MB-231 cells at 1 to 3.5 uM after 12 hrs by Western blot analysis; format: functional, cell-based
[15] = target: Focal adhesion kinase 1 (Homo sapiens) (UniProt Q05397); assay: Inhibition of FAK phosphorylation in human MDA-MB-231 cells after 12 hrs by Western blot analysis; format: cell-based
Focal adhesion kinase 1 (Homo sapiens), sequence (Q05397 2-1052 limits assumed): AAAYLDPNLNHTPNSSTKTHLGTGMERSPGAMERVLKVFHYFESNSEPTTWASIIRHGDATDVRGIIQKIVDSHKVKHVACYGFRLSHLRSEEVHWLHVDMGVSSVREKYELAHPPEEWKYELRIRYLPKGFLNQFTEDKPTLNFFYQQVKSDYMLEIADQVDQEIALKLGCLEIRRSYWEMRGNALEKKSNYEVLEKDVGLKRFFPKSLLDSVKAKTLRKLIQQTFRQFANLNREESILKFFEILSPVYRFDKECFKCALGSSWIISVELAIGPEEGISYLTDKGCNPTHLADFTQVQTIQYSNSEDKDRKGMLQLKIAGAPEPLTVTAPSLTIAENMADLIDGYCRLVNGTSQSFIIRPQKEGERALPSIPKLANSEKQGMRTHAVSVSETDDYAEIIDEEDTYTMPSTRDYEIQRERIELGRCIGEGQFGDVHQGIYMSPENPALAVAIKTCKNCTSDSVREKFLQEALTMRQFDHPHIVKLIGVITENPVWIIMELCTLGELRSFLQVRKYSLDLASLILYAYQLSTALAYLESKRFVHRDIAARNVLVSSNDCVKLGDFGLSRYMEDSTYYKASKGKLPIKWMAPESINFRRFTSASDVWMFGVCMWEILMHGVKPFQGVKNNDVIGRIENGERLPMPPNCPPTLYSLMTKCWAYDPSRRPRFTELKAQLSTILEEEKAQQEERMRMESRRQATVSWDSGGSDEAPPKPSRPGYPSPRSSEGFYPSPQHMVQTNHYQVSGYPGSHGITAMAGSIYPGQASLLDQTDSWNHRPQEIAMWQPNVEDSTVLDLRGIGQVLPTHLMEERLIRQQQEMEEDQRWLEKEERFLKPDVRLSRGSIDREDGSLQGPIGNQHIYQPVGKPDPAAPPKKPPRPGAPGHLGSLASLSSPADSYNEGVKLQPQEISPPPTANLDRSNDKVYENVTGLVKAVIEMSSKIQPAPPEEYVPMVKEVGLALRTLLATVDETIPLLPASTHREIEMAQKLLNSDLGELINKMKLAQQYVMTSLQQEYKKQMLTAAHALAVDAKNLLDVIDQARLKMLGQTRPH
Method in brief: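 Cells exposed 0–20 µM for 12 h; lysates in RIPA buffer immunoblotted with phospho-FAK, total FAK and β-actin antibodies; HRP secondary, chemiluminescence, densitometry.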

[16] = tested on: MDA-MB-231; assay: Upregulation of TIMP1 expression in human MDA-MB-231 cells at 0.5 to 1 uM after 12 hrs by Western blot analysis; format: functional, cell-based
[17] = target: 72 kDa type IV collagenase (Homo sapiens) (UniProt P08253); assay: Inhibition of MMP2 in human MDA-MB-231 cells at 20 uM up to 12 hrs by gelatin-zymogrphy; format: cell-based
72 kDa type IV collagenase (Homo sapiens), sequence (P08253 110-660 limits assumed): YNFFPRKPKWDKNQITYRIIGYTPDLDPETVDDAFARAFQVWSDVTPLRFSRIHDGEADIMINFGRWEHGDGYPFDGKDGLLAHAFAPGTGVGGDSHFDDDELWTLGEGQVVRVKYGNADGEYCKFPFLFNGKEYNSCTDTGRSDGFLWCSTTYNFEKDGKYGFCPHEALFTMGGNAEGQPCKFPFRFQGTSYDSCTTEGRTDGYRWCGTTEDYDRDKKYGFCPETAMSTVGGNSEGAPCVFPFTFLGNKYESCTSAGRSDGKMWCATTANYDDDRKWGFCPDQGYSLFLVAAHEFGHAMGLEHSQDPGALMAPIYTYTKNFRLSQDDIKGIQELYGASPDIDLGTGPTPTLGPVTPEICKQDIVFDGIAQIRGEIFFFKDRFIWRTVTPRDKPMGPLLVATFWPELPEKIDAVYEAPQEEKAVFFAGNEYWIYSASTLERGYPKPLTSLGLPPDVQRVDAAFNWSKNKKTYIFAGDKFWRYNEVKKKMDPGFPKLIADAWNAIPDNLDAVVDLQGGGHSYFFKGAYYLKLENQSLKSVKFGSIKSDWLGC
Method in brief: (§4)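 Cells seeded at 4 × 10^5 cells/ml overnight, exposed to 20 µM for 0–12 h. Conditioned media run on 8% SDS-PAGE containing 0.1% gelatin (150 V, 3 h), SDS removed with 2% Triton X-100 washes, gels incubated in 10 mM CaCl2, 40 mM Tris-HCl pH 8.0 for 16 h at 37 °C, Coomassie-stained.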

[18] = target: T1, NF-kappa-B inhibitor alpha (Homo sapiens); assay: Inhibition of IkappaBalpha phosphorylation in human MDA-MB-231 cells at 5 to 20 uM after 3 to 24 hrs by Western blot analysis; format: cell-based; method in brief: as §2
[19] = tested on: MDA-MB-231; assay: Antiinvasive activity against human MDA-MB-231 cells xenografted in athymic nude BALB/c mouse assessed as decrease in lung metastasis at 5 and 20 mg/kg, ip administered 3 times per week starting 1 week prior to xenografting measured after 5 weeks by hematoxylin-staining relative to control; format: functional, organism-based; design: dose 20 mg/kg
Method in brief: (§5)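 Female six-week-old BALB/c-nu mice (n = 6/group) dosed i.p. 3 times/week for 5 weeks (100 µl vehicle, or PBS). After 1 week, 1 × 10^6 cells injected into tail vein. Mice euthanized 4 weeks post-injection; lungs photographed, weighed, and H&E/hematoxylin sections examined for tumor cells. Means ± SD; one-way ANOVA with Dunnett's test.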

[20] = tested on: MDA-MB-231; assay: Upregulation of TIMP2 expression in human MDA-MB-231 cells at 1.1 to 3.6 uM after 12 hrs by Western blot analysis; format: functional, cell-based
[21] = tested on: MDA-MB-231; assay: Antiinvasive activity against human MDA-MB-231 cells xenografted in athymic nude BALB/c mouse assessed as decrease in lung size at 5 and 20 mg/kg, ip administered 3 times per week starting 1 week prior to xenografting measured after 5 weeks relative to control; format: functional, organism-based; design: dose 20 mg/kg; method in brief: as §5
[22] = target: Matrix metalloproteinase-9 (Homo sapiens) (UniProt P14780); assay: Inhibition of MMP9 in human MDA-MB-231 cells at 20 uM up to 12 hrs by gelatin-zymogrphy; format: cell-based; method in brief: as §4
Matrix metalloproteinase-9 (Homo sapiens), sequence (P14780 whole entry): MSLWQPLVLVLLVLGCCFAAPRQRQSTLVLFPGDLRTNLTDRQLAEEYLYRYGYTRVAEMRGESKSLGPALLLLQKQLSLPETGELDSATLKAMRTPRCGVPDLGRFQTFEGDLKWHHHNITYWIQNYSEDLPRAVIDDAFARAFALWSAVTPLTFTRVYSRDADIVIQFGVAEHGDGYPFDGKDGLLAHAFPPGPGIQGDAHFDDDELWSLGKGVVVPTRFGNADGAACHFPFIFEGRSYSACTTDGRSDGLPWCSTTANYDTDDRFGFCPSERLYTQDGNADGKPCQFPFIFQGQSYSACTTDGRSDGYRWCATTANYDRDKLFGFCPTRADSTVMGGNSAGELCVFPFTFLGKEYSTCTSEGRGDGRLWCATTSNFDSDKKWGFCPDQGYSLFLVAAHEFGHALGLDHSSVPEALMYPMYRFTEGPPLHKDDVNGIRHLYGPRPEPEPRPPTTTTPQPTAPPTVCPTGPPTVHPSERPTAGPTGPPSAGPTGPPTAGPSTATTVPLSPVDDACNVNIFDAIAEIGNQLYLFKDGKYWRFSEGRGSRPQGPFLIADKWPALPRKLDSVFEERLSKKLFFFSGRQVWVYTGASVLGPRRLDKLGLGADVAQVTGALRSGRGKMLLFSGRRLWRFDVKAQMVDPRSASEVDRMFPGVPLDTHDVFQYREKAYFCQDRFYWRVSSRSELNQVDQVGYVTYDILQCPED

[23] = tested on: MDA-MB-231; assay: Antiinvasive activity against human MDA-MB-231 cells xenografted in athymic nude BALB/c mouse assessed as decrease in lung weight at 5 and 20 mg/kg, ip administered 3 times per week starting 1 week prior to xenografting measured after 5 weeks relative to control; format: functional, organism-based; design: dose 20 mg/kg; method in brief: as §5
[24] = tested on: MDA-MB-231; assay: Upregulation of TIMP1 expression in human MDA-MB-231 cells at 0.2 to 0.8 uM after 12 hrs by Western blot analysis; format: functional, cell-based
[25] = tested on: MDA-MB-231; assay: Downregulation of MMP9 expression in human MDA-MB-231 cells at 0.1 to 0.9 uM after 12 hrs by Western blot analysis; format: functional, cell-based
[26] = tested on: MDA-MB-231; assay: Downregulation of MMP9 in human MDA-MB-231 cells at 50 uM by Western blot analysis; format: functional, cell-based
[27] = tested on: MDA-MB-231; assay: Downregulation of MMP2 in human MDA-MB-231 cells at 50 uM by Western blot analysis; format: functional, cell-based

S=C(S)N1CCCC1
active: Activity [1] | Activity [2]

COc1cc(O)c2c(c1)oc(=O)c1c3cc(O)c(O)cc3oc21
active: inhibition [3] Dose-dependent effect | Activity [4] | Activity [5] | inhibition [6] | inhibition [7] Dose-dependent effect | Activity [8] | Activity [9] | inhibition [10] | inhibition [11] | Activity [12] Dose-dependent effect | Activity [13] | Activity [14] | inhibition [15] Dose-dependent effect | Activity [16]

O=c1oc2cc(O)cc(O)c2c2oc3cc(O)c(O)cc3c12
active: inhibition [3] Dose-dependent effect | inhibition [17] | inhibition [18] | Activity [19] | Activity [20] | Activity [21] | Activity [5] | inhibition [7] Dose-dependent effect | inhibition [22] | Activity [8] | Activity [23] | Activity [9] | inhibition [10] | inhibition [11] | Activity [12] Dose-dependent effect | Activity [13] | inhibition [15] Dose-dependent effect | Activity [24] | Activity [25]

COc1cccc(-c2cc(=O)c3ccccc3o2)c1N
active: Activity [26] | Activity [27]

— ChEMBL document CHEMBL2086225, “Demethylwedelolactone derivatives inhibit invasive growth in vitro and lung metastasis of MDA-MB-231 breast cancer cells in nude mice” (Eur J Med Chem, 2012)
